Assay outcomes deposited in PubChem by The Scripps Research Institute Molecular Screening Center.
M5 PAM = positive allosteric modulators of human muscarinic M5 receptor; actives 0.3% (n = 360,000); activation, % at 3 µM; CHO-K1 hM5, Fluo-8 calcium, ACh EC20 PAM; 0% = ACh EC20, 100% = ACh EC100; AID 624038;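 active = activation above the run cutoff, the mean activation of all test compounds plus 3 SD, cut at about 18% in these data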
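System: CHO-K1 cell line with stable human muscarinic M5 receptor expression | Also added: EC20 acetylcholine as agonist stimulus | Compound: One concentration, 3 µM final (nominal) | Timing: Fluo-8 loading 80 min at 37 °C plus 30 min room temperature | Measured by: Fluo-8 calcium dye fluorescence, kinetic read | Read-out basis: % activation, ACh-normalized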
CHRM5 antagonist = CHRM5 antagonism in calcium assay | P08912 | CHO-hM5 cells, Fluo-8 calcium fluorescence, ACh EC80 | inhibition, % at 3 µM | actives 0.59% (n = 360,000) | AID 624040;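 active = inhibition above a per-plate cutoff, the mean of that plate's test compounds plus 3 SD, cut at about 27% in these data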;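 also: 0% = acetylcholine EC80 with DMSO and 100% = DMSO without agonist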
M4 ag = CHRM4 agonism in calcium assay. P08173. CHO-K1 hM4/Gqi5, Fluo-8 calcium fluorescence; vehicle 0%, full acetylcholine response 100%. actives 0.14% (n = 360,000). AID 624127. activation, % at 3 µM;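 active = activation above the run mean over all test wells plus 3 SD, cut at about 32% in these data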;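 also: peak over basal fluorescence ratio per well then scaled between controls; 0% = DMSO wells and 100% = acetylcholine at EC100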
Target sequence (P08173 whole entry, looked up): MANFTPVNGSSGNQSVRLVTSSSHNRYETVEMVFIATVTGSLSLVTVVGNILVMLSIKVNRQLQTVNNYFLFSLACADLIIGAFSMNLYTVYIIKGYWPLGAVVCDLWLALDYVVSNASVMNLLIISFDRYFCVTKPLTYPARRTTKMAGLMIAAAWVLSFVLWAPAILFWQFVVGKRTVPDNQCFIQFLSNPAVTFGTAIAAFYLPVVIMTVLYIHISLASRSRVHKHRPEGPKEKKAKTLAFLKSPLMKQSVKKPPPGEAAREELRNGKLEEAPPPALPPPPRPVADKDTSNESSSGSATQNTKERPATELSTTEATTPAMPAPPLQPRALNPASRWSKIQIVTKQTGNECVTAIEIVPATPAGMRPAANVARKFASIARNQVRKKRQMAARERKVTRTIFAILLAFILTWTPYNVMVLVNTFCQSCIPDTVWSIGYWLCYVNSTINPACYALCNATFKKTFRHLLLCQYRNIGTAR
M4 antag = antagonists of human muscarinic M4 receptor (CHRM4); CHO-hM4 cells, ACh EC80, Fluo-8 calcium fluorescence; inhibition, % at 3 µM; actives 0.73% (n = 360,000); AID 624125;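 active = inhibition above its plate's cutoff, the mean inhibition of sample wells plus 3 SD, cut at about 27% in these data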;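 also: 0% = acetylcholine EC80 with DMSO and 100% = DMSO without agonist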
CHRM4 PAM = CHRM4 positive allosteric modulation | P08173 | CHO-K1 hM4/Gqi5, Fluo-8 calcium fluorescence, ACh EC20; 0% = ACh EC20, 100% = maximal ACh | activation, % at 3 µM | actives 0.4% (n = 360,000) | AID 624126;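 active = activation above its plate's cutoff, the mean activation of sample wells plus 3 SD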
M5 ag = CHRM5 agonism in calcium assay; CHO-K1 hM5 cells, Fluo-8 calcium fluorescence; 0% DMSO wells, 100% maximal acetylcholine response; activation, % at 3 µM; actives 0.19% (n = 360,000);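 active = activation above the run's mean over test compounds plus 3 SD, cut at about 23% in these data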;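 also: signal is peak over basal fluorescence ratio across the kinetic read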
The depositor's hits bear a star; ! = not active in a repeat. An excerpt weighted towards active compounds, which were near 1.8% of everything screened.

SMILES	M5 PAM	CHRM5 antagonist	M4 ag	M4 antag	CHRM4 PAM	M5 ag
Fc1ccc(-n2nnc(-c3cccnc3)n2)cc1	3	8	1	-4	11	2
Cc1ccc(NC(=S)NC(=O)c2ccc(-c3ccc(Cl)cc3)o2)c(O)c1	-2	-3	0	-4	11	-1
Cc1nc(NC(=O)Nc2ccc(Cl)cc2)sc1C	-5	5	7	28*	0	4
COc1ccc(CC(=O)OCC(=O)Nc2ncc(Cl)cc2Cl)cc1OC	15	5	2	27*	11	2
COc1ccc(O)c(C(=O)c2coc(=N)c(C(=O)Nc3ccc(SC(F)F)cc3)c2)c1	-33	28*	28	23	-21	8
CCCCCCCN1C(Nc2ccccc2)=NC[C@@H]1C	-15	10	3	9	-12	-11
CCCCCCCCCCOC(=O)Cn1c(COc2cccc(C)c2)[n+](C)c2ccccc21	-20	19	0	38*	-13	-25
CCN(CC)CC(=O)Nc1c(C)cccc1C	-6	0	0	27*!	-11	-1
c1ccc(-c2noc(-c3ccno3)n2)nc1	4	2	0	-18	17	-1
O=C(Nc1ccc(S(=O)(=O)Nc2ccccn2)cc1)C(F)(F)F	10	5	1	-2	10	-2
Cc1nc2c(C)cccc2c2c1CCS2	1	0	0	-3	3	-3
CC(C)(C)N1C(=O)c2ccc(C(=O)Nc3cc(C(=O)O)cc(C(=O)O)c3)cc2C1=O	-2	13	0	-7	1	1
Cc1noc(C(=O)Nc2cccc(Cl)c2)c1Cl	-4	15	2	5	-2	-1
CN1CCN(c2ccccc2/C=C2/C(=O)Nc3ccccc32)CC1	-19	83*	2	21	-16	-9
O=C(CN1CCc2ccccc2C1)Nc1ccc(F)cc1	3	1	1	3	-3	4
C[C@@H]1CN([C@H](C)CO)C(=O)CCCn2nncc2CO[C@H]1CN(C)Cc1ccc(Oc2ccccc2)cc1	-4	3	1	37*	-13	-4
O=[N+]([O-])c1c(Nc2ccccc2O)cc(Cl)c2nonc12	8	21	-2	33*	-3	-11
CC1CCCCN1CC(O)COc1ccc(OCC(O)CN2CCCCC2C)cc1 (stereo unspecified)	-9	7	0	3	-12	-19
Cc1cc(N)nc2nc(C(F)(F)F)nn12	17	1	0	-2	8	1
CCN(CC(=O)Nc1ccc2c(c1)OCCO2)C(=O)c1ccc([N+](=O)[O-])s1	3	3	2	2	6	3
CSc1ccc(Cn2nnc(C(=O)NCc3ccccc3)c2N)cc1	-4	9	61*	-8	-3	42*
COCCNC(=S)N1CCN(c2cccc(C)c2C)CC1	-17	28*	16	7	-5	1
COc1ccc(NC(=O)c2ccco2)cc1N	20*	-2	3	-9	5	-2
CN(C)CCCC1(O)c2ccccc2CCc2ccccc21	-17	10	11	10	-14	-7
CCOC(=O)C1CCN(C2CCN(Cc3nc(-c4ccccc4)no3)CC2)CC1	-7	9	4	0	-11	-5
SMILES	M5 PAM	CHRM5 antagonist	M4 ag	M4 antag	CHRM4 PAM	M5 ag
CCCN(C(=O)Cc1coc2cc(OC)ccc12)C1CCS(=O)(=O)C1 (stereo unspecified)	-11	15	3	-4	2	0
CCCCN1C(=N)N([C@@H](C)CN2CCC[C@H]2CN2C(N)=NC[C@@H]2Cc2ccccc2)C[C@H]1[C@H](C)CC	1	4	0	14	-7	-9
O=C(O)c1ccc(CN2C(=O)c3ccc(Oc4ccc([N+](=O)[O-])cc4)cc3C2=O)cc1	-1	-3	1	-1	-5	1
CC(OC(=O)Cc1c(F)cccc1Cl)C(=O)NC1(C#N)CCCCC1 (stereo unspecified)	3	-4	2	0	7	3
CSC1=NC=C(C#N)C2=NC(c3c(Cl)cccc3Cl)NN12 (stereo unspecified)	-2	-1	-2	7	-1	9
CCCCCCN1C2=NCCN2c2ccccc21	1	0	3	29*	-22	-5
COc1ccc(NS(=O)(=O)c2ccc(-c3coc(C)n3)cc2)cc1OC	-14	51*	28	47*	-14	7
O=C(CCC(=O)N1CCN(S(=O)(=O)c2ccccc2)CC1)c1ccc(Br)cc1	4	6	4	6	2	6
O=C(CSc1nc(C(F)(F)F)cc(=O)[nH]1)Nc1cccc2ccccc12	17	-18	0	-8	22*	-2
O=C(CCn1ccc2cc(S(=O)(=O)N3CCCC3)ccc21)NCCc1ccccc1	26*	29*	5	6	-2	1
COc1ccc(N(CC(=O)N/N=C/c2cc(Br)c(C)o2)S(=O)(=O)c2ccc(NC(C)=O)cc2)cc1	2	-15	1	-4	-7	1
C[N+](C)(C)CCOC(=O)C1(c2ccccc2)CCCC1	-15	99*	1	97*	-14	-12
N#Cc1ccc(OCC(=O)Nc2ccccc2NS(=O)(=O)c2cccs2)cc1	-6	-6	4	-20	-3	0
Cc1cc2ccccc2n1CCNC(=O)c1ccc(Br)o1	-11	27*	2	-4	-8	0
CNC(C)C(=O)NC(C(=O)NC(C)C(=O)Nc1cccc2ccccc12)C(C)C (stereo unspecified)	-4	-4	0	-15	18*	0
C[n+]1ccccc1/C=C/c1cc(Br)ccc1O	-16	34*	1	12	-13	-2
N#Cc1c(NCc2ccccc2)ccnc1Cl	-4	4	9	5	-18	-5
O=C(NCCCCCCNC(=O)c1ccccc1O)c1ccccc1O	-19	28*	22	9	-16	6
CCN(CC)CCN1C(=O)c2ccccc2NC1c1ccccc1F (stereo unspecified)	-23	14	1	29*	-15	-7
CCOC(=O)C1CCC(CNCc2ccc(Cl)cc2)CC1 (stereo unspecified)	-15	21	2	42*	-14	-7
